Source: ChEMBL document CHEMBL4842372, “Discovery of ARD-2585 as an Exceptionally Potent and Orally Active PROTAC Degrader of Androgen Receptor for the Treatment of Advanced Prostate Cancer” (J Med Chem, 2021)
Calls of active or inactive are those of the source. The calls are words filed in the database; no cut-off is given here.

Assays:
[1] = tested on: Protein cereblon/Androgen receptor (Homo sapiens), P10275+Q96SW2 [T878A]; assay: Protac activity at CRBN/AR T878A mutant in human LNCaP cells assessed as reduction in AR protein level at 100 nM after 3 hrs in presence of MLN4924 by Western blot analysis
LNCaP = assay: Potency index, ratio of ARV-110 IC50 to compound IC50 for reduction in AR degradation human LNCaP cells after 24 hrs by Western blot analysis; assay type: functional
[2] = Drug distribution in CB17:SCID mouse xenografted with human VCaP cells assessed as prostate gland to plasma ratio at 20 mg/kg, po measured at 1 hrs by LCMS analysis; assay type: ADME, organism-based
Method in brief: (§1)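 Tumor-bearing male CB17 SCID mice (VCaP xenografts) given one 20 mg/kg oral dose in 100% PEG200, three mice per time point; plasma, tumor, liver, kidney, prostate and heart taken at 1, 6 and 24 h; tissues homogenised in water/acetonitrile, protein precipitated with cold acetonitrile, drug quantified by LC–MS/MS; ratios are tissue over plasma level.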

[3] = molecular target: T1, Protein cereblon/Androgen receptor (Homo sapiens, UniProt P10275+Q96SW2); assay: Protac activity at CRBN/AR in human VCaP cells assessed as reduction in AR protein level at 0.1 nM after 24 hrs by Western blot analysis relative to control; assay type: cell-based
Method in brief: (§2)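 Western blot of AR after 24 h exposure to a concentration series in ATCC-derived cells, all with 10% FBS at 37 °C and 5% CO2: LNCaP and 22Rv1 in RPMI1640, VCaP in DMEM with Glutamax, MDA-PCa-2b in F-12K. Lysis in RIPA with protease and phosphatase inhibitors, then 4–12% SDS-PAGE and PVDF transfer. Band minus background is normalised to GAPDH.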

[4] = Drug distribution in liver of CB17:SCID mouse xenografted with human VCaP cells at 20 mg/kg, po measured at 24 hrs by LCMS analysis; assay type: ADME, organism-based; details: read-out: Drug uptake
Method in brief: as §1

[5] = Drug distribution in CB17:SCID mouse xenografted with human VCaP cells assessed as tumor to plasma ratio at 20 mg/kg, po measured at 6 hrs by LCMS analysis; assay type: ADME, organism-based
Method in brief: as §1

[6] = Drug distribution in liver of CB17:SCID mouse xenografted with human VCaP cells at 20 mg/kg, po measured at 1 hrs by LCMS analysis; assay type: ADME, organism-based; details: read-out: Drug uptake
Method in brief: as §1

[7] = Drug distribution in CB17:SCID mouse xenografted with human VCaP cells assessed as liver to plasma ratio at 20 mg/kg, po measured at 6 hrs by LCMS analysis; assay type: ADME, organism-based
Method in brief: as §1

[8] = Drug distribution in prostate gland of CB17:SCID mouse xenografted with human VCaP cells at 20 mg/kg, po measured at 6 hrs by LCMS analysis; assay type: ADME, organism-based; details: read-out: Drug uptake
Method in brief: as §1

[9] = Drug distribution in CB17:SCID mouse xenografted with human VCaP cells assessed as liver to plasma ratio at 20 mg/kg, po measured at 1 hrs by LCMS analysis; assay type: ADME, organism-based
Method in brief: as §1

[10] = molecular target: Protein cereblon/Androgen receptor (Homo sapiens, UniProt P10275+Q96SW2, T878A); details: lncap
VCaP = assay: Antitumor activity against human VCaP cells xenografted in CB17:SCID mouse assessed as reduction in AR protein level in tumor at 20 mg/kg, po measured for 6 to 24 hrs by Western blot analysis; assay type: functional, organism-based; details: time 6-24 hrs
Method in brief: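 VCaP xenografts in male CB17 SCID mice grown to about 200 mm3; single oral gavage dose of 20 mg/kg in 100% PEG200; tumors collected at 6 and 24 h, RIPA lysates blotted for AR with GAPDH as loading control, band intensity normalised to loading control.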

[11] = molecular target: T1, Protein cereblon/Androgen receptor; assay: Protac activity at CRBN/AR in human MDA-PCa-2b cells assessed as maximal AR degradation at 1 nM after 24 hrs by Western blot analysis relative to control; assay type: cell-based
Method in brief: as §2

[12] = molecular target: Voltage-gated inwardly rectifying potassium channel KCNH2 (Homo sapiens, UniProt Q12809); assay: Inhibition of human ERG up to 30 uM
Method in brief: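 hERG potassium channel stably expressed in HEK 293 cells; current recorded by manual patch clamp at 0.3, 1, 3, 10 and 30 μM, in duplicate, for concentration–response.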

T1 sequence (P10275 whole entry, looked up): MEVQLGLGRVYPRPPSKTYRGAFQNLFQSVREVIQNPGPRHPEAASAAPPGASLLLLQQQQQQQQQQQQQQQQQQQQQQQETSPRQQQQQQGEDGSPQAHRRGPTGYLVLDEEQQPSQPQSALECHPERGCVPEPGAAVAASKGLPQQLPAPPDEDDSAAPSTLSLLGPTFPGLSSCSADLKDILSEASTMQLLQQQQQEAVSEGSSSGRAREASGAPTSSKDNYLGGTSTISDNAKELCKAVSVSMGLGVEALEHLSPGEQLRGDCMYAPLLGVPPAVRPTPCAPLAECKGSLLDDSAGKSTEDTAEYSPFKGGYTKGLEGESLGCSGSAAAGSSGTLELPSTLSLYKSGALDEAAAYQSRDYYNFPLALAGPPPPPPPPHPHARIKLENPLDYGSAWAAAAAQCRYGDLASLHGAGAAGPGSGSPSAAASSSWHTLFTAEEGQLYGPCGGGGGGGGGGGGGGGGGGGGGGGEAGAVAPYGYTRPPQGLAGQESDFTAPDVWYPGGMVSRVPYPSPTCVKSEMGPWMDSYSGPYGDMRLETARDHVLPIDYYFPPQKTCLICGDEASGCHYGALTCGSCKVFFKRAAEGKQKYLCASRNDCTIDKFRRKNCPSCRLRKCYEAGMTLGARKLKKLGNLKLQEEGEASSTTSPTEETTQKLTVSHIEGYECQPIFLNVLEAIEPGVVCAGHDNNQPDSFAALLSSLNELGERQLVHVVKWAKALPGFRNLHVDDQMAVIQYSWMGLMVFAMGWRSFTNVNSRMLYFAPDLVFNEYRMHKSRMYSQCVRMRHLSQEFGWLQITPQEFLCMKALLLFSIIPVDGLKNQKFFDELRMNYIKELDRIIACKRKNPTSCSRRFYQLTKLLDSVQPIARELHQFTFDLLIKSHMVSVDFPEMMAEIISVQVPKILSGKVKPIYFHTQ
T1 sequence (Q96SW2 whole entry, looked up): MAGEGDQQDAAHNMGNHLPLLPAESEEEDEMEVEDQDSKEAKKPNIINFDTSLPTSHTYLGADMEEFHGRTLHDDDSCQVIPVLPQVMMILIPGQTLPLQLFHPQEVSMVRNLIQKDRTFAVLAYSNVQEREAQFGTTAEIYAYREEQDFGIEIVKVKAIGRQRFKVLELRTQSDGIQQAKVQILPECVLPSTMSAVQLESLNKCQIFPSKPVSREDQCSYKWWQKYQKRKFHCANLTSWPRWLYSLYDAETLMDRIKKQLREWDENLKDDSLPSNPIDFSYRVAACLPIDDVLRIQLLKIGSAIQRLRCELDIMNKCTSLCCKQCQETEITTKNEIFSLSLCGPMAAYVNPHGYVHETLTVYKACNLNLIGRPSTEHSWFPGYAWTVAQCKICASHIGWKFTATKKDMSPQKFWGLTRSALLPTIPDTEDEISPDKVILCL
Sequence of Voltage-gated inwardly rectifying potassium channel KCNH2 (Q12809 whole entry): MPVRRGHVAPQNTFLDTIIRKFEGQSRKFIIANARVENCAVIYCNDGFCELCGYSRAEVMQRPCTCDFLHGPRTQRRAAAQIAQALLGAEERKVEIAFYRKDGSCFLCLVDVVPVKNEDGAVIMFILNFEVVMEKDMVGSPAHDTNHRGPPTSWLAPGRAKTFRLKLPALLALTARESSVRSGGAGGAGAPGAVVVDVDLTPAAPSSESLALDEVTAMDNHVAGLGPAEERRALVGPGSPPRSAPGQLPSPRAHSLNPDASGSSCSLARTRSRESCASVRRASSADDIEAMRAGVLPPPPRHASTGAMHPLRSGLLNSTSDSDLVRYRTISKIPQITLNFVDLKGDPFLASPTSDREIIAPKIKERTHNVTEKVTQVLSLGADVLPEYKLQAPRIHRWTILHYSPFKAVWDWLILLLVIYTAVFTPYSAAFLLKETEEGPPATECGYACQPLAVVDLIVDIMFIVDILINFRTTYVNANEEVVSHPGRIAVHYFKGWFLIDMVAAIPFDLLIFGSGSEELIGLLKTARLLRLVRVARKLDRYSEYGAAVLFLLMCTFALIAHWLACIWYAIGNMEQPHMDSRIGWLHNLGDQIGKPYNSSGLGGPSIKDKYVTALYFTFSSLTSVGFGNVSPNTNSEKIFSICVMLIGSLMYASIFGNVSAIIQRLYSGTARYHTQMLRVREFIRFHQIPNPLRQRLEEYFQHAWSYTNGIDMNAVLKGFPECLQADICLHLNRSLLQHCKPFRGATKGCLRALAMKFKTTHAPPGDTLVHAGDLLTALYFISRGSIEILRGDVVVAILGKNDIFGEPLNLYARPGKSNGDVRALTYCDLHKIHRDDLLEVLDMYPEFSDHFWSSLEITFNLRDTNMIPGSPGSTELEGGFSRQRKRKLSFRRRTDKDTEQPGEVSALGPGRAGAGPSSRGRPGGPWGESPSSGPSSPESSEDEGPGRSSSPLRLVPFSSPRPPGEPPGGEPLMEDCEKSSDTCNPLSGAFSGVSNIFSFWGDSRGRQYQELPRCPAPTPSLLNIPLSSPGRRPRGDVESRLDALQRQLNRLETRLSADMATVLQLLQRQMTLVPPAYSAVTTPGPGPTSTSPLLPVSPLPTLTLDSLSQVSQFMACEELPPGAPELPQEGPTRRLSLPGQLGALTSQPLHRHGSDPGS
Sequence of Protein cereblon/Androgen receptor (Homo sapiens, UniProt P10275+Q96SW2, T878A) (P10275 whole entry T878A, stated change not applied): as the sequence (P10275 whole entry, looked up) above, with T878A counted along it
Sequence of Protein cereblon/Androgen receptor (Homo sapiens, UniProt P10275+Q96SW2, T878A) (Q96SW2 whole entry, stated change not applied): as the sequence (Q96SW2 whole entry, looked up) above

CN(c1ccc(C#N)c(Cl)c1)[C@H]1CC[C@H](NC(=O)c2ccc(N3CCN(C4CN(c5ccc6c(c5)C(=O)N(C5CCC(=O)NC5=O)C6=O)C4)CC3)cc2)CC1 (some centres undefined)
Activity [1]: inactive
Ratio (LNCaP): 10
Kp at 1 h [2]: 0.4
inhibition [3]: > 80%
concentration at 24 h [4]: 6870 ng/g
Kp at 6 h [5]: 1.5
concentration at 1 h [6]: 2640 ng/g
Kp at 6 h [7]: 26.2
concentration at 6 h [8]: 76 ng/g
Kp at 1 h [9]: 37.7
DC50 [10]: 0.1 nM
inhibition (VCaP): Active
Emax [11]: > 95%
inhibition (INH) [12]: Not Active
